Measured values as given in ChEMBL document CHEMBL3352531, “Syntheses, neural protective activities, and inhibition of glycogen synthase kinase-3β of substituted quinolines” (Bioorg Med Chem Lett, 2014).

Tests used:
[1] = Cytotoxicity against human MC65 cells by MTT assay; format: cell-based; details: read-out: TC50 (the source's name)
Method in brief: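 MC65 cells kept with tetracycline in the medium to suppress C99 production, so the cells survive and compound toxicity alone is measured. Reported as TC50 (median toxic concentration).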

[2] = Neuroprotective activity in oligomeric amyloid beta peptide-induced human MC65 cells assessed as cell viability by MTT assay; format: functional, cell-based
Method in brief: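 Protection against Aβ oligomer-induced toxicity in MC65 cells, reported as EC50 (median effective concentration).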

[3] = Drug uptake in CD1 mouse kidney at 5 mg/kg, po daily for 75 days; format: ADME, organism-based; set-up: dose 5 mg/kg, route oral; details: read-out: Drug uptake
Method in brief: (§1)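 CD1 mice received 5 mg/Kg by oral gavage once daily for 75 days (four treated, two untreated). Compound in tissues and plasma was quantified by a previously reported procedure and expressed in µM as mean ± standard deviation (n = 4).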

Mus musculus [4] = experiment: Toxicity in CD1 mouse assessed as effect on aspartate aminotransferase activity at 5 mg/kg, po daily for 75 days; format: organism-based; set-up: dose 5 mg/kg, route oral; details: in vivo, 1800 h
Method in brief: (§2)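 After 75 days of daily oral gavage at 5 mg/kg, mice were sacrificed and blood was drawn from the heart into a heparinized syringe. Plasma was separated at once by centrifugation at 10,000 x g for 5 min. ALT and AST activities were measured with a commercial kit and compared between control and treated mice.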

[5] = Drug uptake in CD1 mouse brain at 5 mg/kg, po daily for 75 days; format: ADME, organism-based; set-up: dose 5 mg/kg, route oral; details: read-out: Drug uptake; method in brief: as §1
Mus musculus [6] = experiment: Toxicity in CD1 mouse assessed as effect on locomotion at 5 mg/kg, po daily for 75 days by Versamax chamber test; format: organism-based; set-up: dose 5 mg/kg, route oral; details: in vivo, 1800 h
Method in brief: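 After 75 days of daily 5 mg/Kg oral gavage, control and treated mice were acclimatized for 15 min in a Versamax chamber, then their movements were monitored. Measures were clockwise and counter-clockwise activity, total distance, rest time, and vertical and horizontal activity, compared against control.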

[7] = Drug uptake in CD1 mouse liver at 5 mg/kg, po daily for 75 days; format: ADME, organism-based; set-up: dose 5 mg/kg, route oral; details: read-out: Drug uptake; method in brief: as §1
Mus musculus [8] = experiment: Toxicity in CD1 mouse assessed as effect on alanine transaminase activity at 5 mg/kg, po daily for 75 days; format: organism-based; set-up: dose 5 mg/kg, route oral; details: in vivo, 1800 h; method in brief: as §2
[9] = Drug uptake in CD1 mouse plasma at 5 mg/kg, po daily for 75 days; format: ADME, organism-based; set-up: dose 5 mg/kg, route oral; method in brief: as §1
Lung = experiment: Drug uptake in CD1 mouse lung at 5 mg/kg, po daily for 75 days; format: ADME, organism-based; set-up: dose 5 mg/kg, route oral; details: in vivo, 1800 h; method in brief: as §1
[10] = Drug uptake in CD1 mouse pancreas at 5 mg/kg, po daily for 75 days; format: ADME, organism-based; set-up: dose 5 mg/kg, route oral; details: read-out: Drug uptake; method in brief: as §1

| SMILES | CC50 [1] | EC50 [2] | further results |
| --- | --- | --- | --- |
| COc1cc(NCCCN)c2nccc(C)c2c1Oc1cccc(C(F)(F)F)c1 | 2.1 µM | 0.15 µM | – |
| COc1cc(NCc2ccc(O)cc2)c2nccc(C)c2c1Oc1cccc(C(F)(F)F)c1 | 1.38 µM | 0.12 µM | concentration at 1800 h [3]: 16.1 µM; Activity (Mus musculus [4]): Non-toxic; concentration at 1800 h [5]: 24.4 µM; Activity (Mus musculus [6]): Non-toxic; concentration at 1800 h [7]: 7.1 µM; Activity (Mus musculus [8]): Non-toxic; concentration at 1800 h [9]: 4.5 µM; Drug uptake (Lung): NotTraceable; concentration at 1800 h [10]: 26.5 µM |
| Cc1ccnc2c(NCc3ccc(O)cc3)cc(O)c(Oc3cccc(C(F)(F)F)c3)c12 | 3.31 µM | – | – |
| COc1cc(NCc2ccc(O)cc2)c2nccc(C)c2c1Oc1ccccc1 | 4.01 µM | 0.53 µM | – |
| COc1cc(CNc2cc(OC)c(Oc3cccc(C(F)(F)F)c3)c3c(C)ccnc23)cc(OC)c1O | 2.91 µM | 0.48 µM | – |
| COc1cc(NCCCN)c2nccc(C)c2c1Oc1ccccc1 | 8.16 µM | 0.42 µM | – |
| COc1cc(NCc2ccc(O)cc2)c2nccc(C)c2c1Oc1cccc(F)c1 | 2.6 µM | 0.7 µM | – |
| COc1cc(NCCC(N)=O)c2nccc(C)c2c1Oc1cccc(C(F)(F)F)c1 | > 50 µM | 0.5 µM | – |
| COc1cc(NC(=O)c2ccco2)c2nccc(C)c2c1Oc1cccc(C(F)(F)F)c1 | > 50 µM | 3.47 µM | – |
| COc1cc(NCc2cccc3cccnc23)c2nccc(C)c2c1Oc1cccc(C(F)(F)F)c1 | > 50 µM | 0.19 µM | – |
| COc1cc(NCc2nccs2)c2nccc(C)c2c1Oc1cccc(C(F)(F)F)c1 | 20.3 µM | 2.39 µM | – |
| COc1cc(NCc2cc3ccccc3o2)c2nccc(C)c2c1Oc1cccc(C(F)(F)F)c1 | > 50 µM | 0.46 µM | – |
| COc1cc(NCCCN)c2nccc(C)c2c1 | > 50 µM | 17.6 µM | – |
| COc1cc(NCc2ccc(O)cc2)c2nccc(C)c2c1 | 20.5 µM | 2.62 µM | – |
| COc1cc(NCCCN)c2nccc(C)c2c1Oc1cccc(F)c1 | 7.28 µM | 0.6 µM | – |
| COc1cc(NCc2ccc(-c3ccccc3)s2)c2nccc(C)c2c1Oc1cccc(C(F)(F)F)c1 | 14.5 µM | 0.39 µM | – |
